Active and inactive are the calls of the source. The calls are words filed in the database; no cut-off is given here.
How the values were obtained:
[1] = target: T1, TPR/MET fusion protein (Mus musculus) (UniProt P16056+F6ZDS4); assay: Inhibition of TPR/Met phosphorylation in mouse NIH3T3 cells after 2 hrs by Western blotting analysis; type: cell-based
Outline: (§1)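 Cells grown to exponential phase, treated with compound 2 h at 37°C, lysed in 1× SDS sample buffer, resolved on 10% SDS-PAGE and transferred to nitrocellulose for immunoblotting.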

[2] = Half life in rat at 2 mg/kg, iv and 10 mg/kg, po; type: ADME, organism-based; conditions: in vivo
Outline: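 Rat pharmacokinetics after a single intravenous dose (2 mg/kg) and a single oral dose (10 mg/kg).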

[3] = target: Mast/stem cell growth factor receptor Kit (Homo sapiens, UniProt P10721); assay: Inhibition of c-kit (unknown origin) using poly (Glu, Tyr) 4:1 as substrate after 60 mins by ELISA
Outline: (§2)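 Purified kinase incubated with 10 µmol/L ATP in wells pre-coated with 20 µg/mL poly(Glu,Tyr)4:1. Reaction ran 60 min at 37°C. Phosphotyrosine detected with PY99 antibody, then HRP anti-mouse IgG and o-phenylenediamine/H₂O₂, read at 490 nm. IC50 taken from inhibition curves.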

[4] = target: T1, TPR/MET fusion protein (Mus musculus); assay: Inhibition of TPR/Met phosphorylation in mouse BAF3 cells after 2 hrs by Western blotting analysis; type: cell-based; outline: as §1
SK-OV-3 = assay: Antiproliferative activity against human SKOV3 cells after 72 hrs; conditions: SK-OV-3, 72 h
[5] = target: T2, Hepatocyte growth factor receptor (Homo sapiens, UniProt P08581); assay: Competitive inhibition of c-Met (unknown origin) at 1.3 to 160 uM by Lineweaver-Burk plot analysis in presence of ATP
Outline: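 ATP-competition version of the poly(Glu,Tyr)4:1 ELISA kinase assay (60 min, 37°C, PY99 antibody detection, A490) run at various ATP concentrations; Lineweaver-Burk plot constructed.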

[6] = target: T1, TPR/MET fusion protein (Mus musculus); assay: Inhibition of TPR/Met in mouse BAF3 cells assessed as inhibition of p44/42 phosphorylation at 0.08 to 10 uM after 2 hrs by Western blotting analysis; type: cell-based; outline: as §1
[7] = target: Hepatocyte growth factor receptor (Canis lupus familiaris) (UniProt Q75ZY9); assay: Inhibition of c-Met in MDCK cells assessed as HGF-induced cell scattering after 24 hrs by microscopic analysis; type: cell-based
Outline: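 MDCK cells plated at 1,500/well in 96-well plates and allowed to form clusters over 24 h. Then 24 h with compound plus 50 ng/mL recombinant human HGF in FBS-free medium. Fixed in 4% paraformaldehyde 15 min at room temperature, stained with 0.2% crystal violet and imaged by microscopy.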

[8] = target: T2, Hepatocyte growth factor receptor; assay: Inhibition of c-Met in human EBC1 cells assessed as inhibition of p44/42 phosphorylation at 0.16 to 20 uM after 2 hrs by Western blotting analysis; type: cell-based; outline: as §1
[9] = target: Vascular endothelial growth factor receptor 1 (Homo sapiens, UniProt P17948); assay: Inhibition of FLT1 (unknown origin) using poly (Glu, Tyr) 4:1 as substrate after 60 mins by ELISA
Outline: (§3)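 ELISA on wells precoated with 20 µg/mL poly(Glu,Tyr)4:1. Purified kinase with 10 µmol/L ATP in 50 mM HEPES pH 7.4, 50 mM MgCl₂, 0.5 mM MnCl₂, 0.2 mM Na₃VO₄, 1 mM DTT; 1% DMSO vehicle. 60 min at 37°C. Phosphotyrosine detected with PY99 antibody, then HRP anti-mouse IgG and o-phenylenediamine/H₂O₂, A490. Inhibition = [1−(A490/A490 control)]×100%; IC50 from curves.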

NCI-H441 = assay: Antiproliferative activity against human NCI-H441 cells after 72 hrs; conditions: NCI-H441, 72 h
[10] = target: Tyrosine-protein kinase ABL1 (Homo sapiens, UniProt P00519); assay: Inhibition of Abl (unknown origin) using poly (Glu, Tyr) 4:1 as substrate after 60 mins by ELISA; outline: as §3
NIH3T3 = assay: Antiproliferative activity against mouse NIH/3T3 cells expressing TPR/Met fusion protein after 72 hrs; type: functional, cell-based; conditions: NIH3T3, 72 h
Outline: (§4)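 Cells seeded in 96-well plates, exposed next day to a range of compound concentrations and cultured 72 h; proliferation read by sulforhodamine B or CCK-8. IC50 as mean ± SD (μM) from three separate experiments.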

[11] = target: Proto-oncogene tyrosine-protein kinase Src (Homo sapiens, UniProt P12931); assay: Inhibition of c-Src (unknown origin) using poly (Glu, Tyr) 4:1 as substrate after 60 mins by ELISA; outline: as §2
BaF3 [12] = assay: Induction of cell cycle arrest in mouse BAF3 cells expressing TPR/Met fusion protein assessed as accumulation at G1 phase at 1 uM after 24 hrs by propidium iodide staining-based FACS analysis (reference value: 26.6%); type: functional
[13] = target: Proto-oncogene tyrosine-protein kinase receptor Ret (Homo sapiens, UniProt P07949); assay: Inhibition of RET (unknown origin) using poly (Glu, Tyr) 4:1 as substrate after 60 mins by ELISA; outline: as §3
Mus musculus = assay: Toxicity in mouse allografted with mouse NIH/3T3 cells assessed as decrease in body weight at 100 mg/kg, po qd administered for 2 weeks measured twice per week; type: organism-based, NIH3T3; set-up: dose 100 mg/kg, route oral; conditions: in vivo, 336 h
Outline: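 Tumor fragments of 1 mm³ implanted s.c. in the right flank of nude mice with a trocar. Mice randomized once tumors reached 100–150 mm³. Oral dosing 7 days/week for 2 weeks; vehicle-only controls. Tumors measured twice weekly by microcaliper; body weight monitored.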

[14] = target: T2, Hepatocyte growth factor receptor; assay: Inhibition of c-Met phosphorylation in human EBC1 cells after 2 hrs by Western blotting analysis; type: cell-based
Outline: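 Cells grown under regular conditions to exponential phase, exposed to compound at indicated concentrations for 2 h at 37°C, lysed in 1× SDS sample buffer. Lysates resolved on 10% SDS-PAGE and transferred to nitrocellulose for immunoblotting.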

[15] = target: Macrophage-stimulating protein receptor (Homo sapiens, UniProt Q04912); assay: Inhibition of RON (unknown origin) using poly (Glu, Tyr) 4:1 as substrate after 60 mins by ELISA; outline: as §3
[16] = Antiproliferative activity against human EBC1 cells after 72 hrs; conditions: EBC-1, 72 h
[17] = target: Hepatocyte growth factor receptor (Canis lupus familiaris) (UniProt Q75ZY9); assay: Inhibition of c-Met in MDCK cells assessed as HGF-induced cell motility at 0.3 to 3 uM after 1 to 10 hrs by wound-healing assay; type: cell-based
Outline: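 MDCK monolayers in 12-well plates, pre-incubated 30 min serum-free. Scratch wound made with micropipette and washed, then compound added with or without 50 ng/mL recombinant human HGF at 37°C. Phase-contrast images at 0 and 10 h.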

[18] = target: T2, Hepatocyte growth factor receptor; assay: Inhibition of c-Met in human HCC827/GR5 cells assessed as potentiation of gefitinib-induced cell growth inhibition at 0.5 uM after 72 hrs; type: cell-based
[19] = target: Tyrosine-protein kinase receptor TYRO3 (Homo sapiens, UniProt Q06418); assay: Inhibition of TYRO3 (unknown origin) using poly (Glu, Tyr) 4:1 as substrate after 60 mins by ELISA; outline: as §3
[20] = target: T2, Hepatocyte growth factor receptor; assay: Inhibition of c-Met in gefitinib-resistant human HCC827 cells assessed as inhibition of p44/42 phosphorylation at 0.5 uM after 2 hrs by Western blotting analysis in presence of gefitinib; type: cell-based; outline: as §1
BaF3 [21] = assay: Antiproliferative activity against mouse BAF3 cells expressing TPR/Met fusion protein after 72 hrs; type: functional, cell-based; conditions: BaF3, 72 h; outline: as §4

T2 sequence (P08581 whole entry): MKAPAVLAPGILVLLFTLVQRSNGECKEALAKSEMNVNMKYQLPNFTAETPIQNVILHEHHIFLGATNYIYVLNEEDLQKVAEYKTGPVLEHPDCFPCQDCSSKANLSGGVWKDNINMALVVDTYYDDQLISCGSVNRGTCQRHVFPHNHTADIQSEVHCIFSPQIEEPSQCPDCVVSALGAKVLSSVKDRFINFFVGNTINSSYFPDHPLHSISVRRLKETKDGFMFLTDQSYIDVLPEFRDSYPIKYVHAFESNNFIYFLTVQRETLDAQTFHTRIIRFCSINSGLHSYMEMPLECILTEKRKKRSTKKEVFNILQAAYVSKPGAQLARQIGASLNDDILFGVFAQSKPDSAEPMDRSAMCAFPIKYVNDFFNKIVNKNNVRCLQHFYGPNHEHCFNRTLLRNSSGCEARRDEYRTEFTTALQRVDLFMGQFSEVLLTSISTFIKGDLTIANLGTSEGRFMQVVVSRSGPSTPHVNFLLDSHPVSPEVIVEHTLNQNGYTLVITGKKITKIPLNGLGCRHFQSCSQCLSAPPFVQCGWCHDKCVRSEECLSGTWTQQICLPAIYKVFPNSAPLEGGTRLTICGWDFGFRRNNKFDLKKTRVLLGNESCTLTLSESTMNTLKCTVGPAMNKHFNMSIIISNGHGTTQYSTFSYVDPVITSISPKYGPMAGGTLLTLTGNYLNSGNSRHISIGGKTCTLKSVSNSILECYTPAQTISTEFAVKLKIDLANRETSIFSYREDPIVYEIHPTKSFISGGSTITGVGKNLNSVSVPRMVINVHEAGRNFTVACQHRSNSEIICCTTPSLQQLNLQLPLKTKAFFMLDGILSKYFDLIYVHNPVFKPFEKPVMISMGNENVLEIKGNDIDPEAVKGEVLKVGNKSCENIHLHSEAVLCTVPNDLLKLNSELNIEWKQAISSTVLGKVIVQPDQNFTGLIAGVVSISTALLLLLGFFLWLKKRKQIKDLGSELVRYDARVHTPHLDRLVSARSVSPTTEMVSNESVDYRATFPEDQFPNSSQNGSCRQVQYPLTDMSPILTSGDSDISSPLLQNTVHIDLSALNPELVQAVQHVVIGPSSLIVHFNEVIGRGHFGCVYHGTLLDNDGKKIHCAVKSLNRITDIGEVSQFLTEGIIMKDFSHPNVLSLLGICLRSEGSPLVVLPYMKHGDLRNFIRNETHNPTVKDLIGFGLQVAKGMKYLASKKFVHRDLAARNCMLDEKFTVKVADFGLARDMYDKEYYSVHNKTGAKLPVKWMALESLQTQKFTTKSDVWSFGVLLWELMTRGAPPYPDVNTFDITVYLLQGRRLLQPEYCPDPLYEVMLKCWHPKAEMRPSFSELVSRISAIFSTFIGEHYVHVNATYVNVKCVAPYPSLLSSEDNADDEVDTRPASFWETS
T1 sequence (F6ZDS4 whole entry partner, the tested form may be a part): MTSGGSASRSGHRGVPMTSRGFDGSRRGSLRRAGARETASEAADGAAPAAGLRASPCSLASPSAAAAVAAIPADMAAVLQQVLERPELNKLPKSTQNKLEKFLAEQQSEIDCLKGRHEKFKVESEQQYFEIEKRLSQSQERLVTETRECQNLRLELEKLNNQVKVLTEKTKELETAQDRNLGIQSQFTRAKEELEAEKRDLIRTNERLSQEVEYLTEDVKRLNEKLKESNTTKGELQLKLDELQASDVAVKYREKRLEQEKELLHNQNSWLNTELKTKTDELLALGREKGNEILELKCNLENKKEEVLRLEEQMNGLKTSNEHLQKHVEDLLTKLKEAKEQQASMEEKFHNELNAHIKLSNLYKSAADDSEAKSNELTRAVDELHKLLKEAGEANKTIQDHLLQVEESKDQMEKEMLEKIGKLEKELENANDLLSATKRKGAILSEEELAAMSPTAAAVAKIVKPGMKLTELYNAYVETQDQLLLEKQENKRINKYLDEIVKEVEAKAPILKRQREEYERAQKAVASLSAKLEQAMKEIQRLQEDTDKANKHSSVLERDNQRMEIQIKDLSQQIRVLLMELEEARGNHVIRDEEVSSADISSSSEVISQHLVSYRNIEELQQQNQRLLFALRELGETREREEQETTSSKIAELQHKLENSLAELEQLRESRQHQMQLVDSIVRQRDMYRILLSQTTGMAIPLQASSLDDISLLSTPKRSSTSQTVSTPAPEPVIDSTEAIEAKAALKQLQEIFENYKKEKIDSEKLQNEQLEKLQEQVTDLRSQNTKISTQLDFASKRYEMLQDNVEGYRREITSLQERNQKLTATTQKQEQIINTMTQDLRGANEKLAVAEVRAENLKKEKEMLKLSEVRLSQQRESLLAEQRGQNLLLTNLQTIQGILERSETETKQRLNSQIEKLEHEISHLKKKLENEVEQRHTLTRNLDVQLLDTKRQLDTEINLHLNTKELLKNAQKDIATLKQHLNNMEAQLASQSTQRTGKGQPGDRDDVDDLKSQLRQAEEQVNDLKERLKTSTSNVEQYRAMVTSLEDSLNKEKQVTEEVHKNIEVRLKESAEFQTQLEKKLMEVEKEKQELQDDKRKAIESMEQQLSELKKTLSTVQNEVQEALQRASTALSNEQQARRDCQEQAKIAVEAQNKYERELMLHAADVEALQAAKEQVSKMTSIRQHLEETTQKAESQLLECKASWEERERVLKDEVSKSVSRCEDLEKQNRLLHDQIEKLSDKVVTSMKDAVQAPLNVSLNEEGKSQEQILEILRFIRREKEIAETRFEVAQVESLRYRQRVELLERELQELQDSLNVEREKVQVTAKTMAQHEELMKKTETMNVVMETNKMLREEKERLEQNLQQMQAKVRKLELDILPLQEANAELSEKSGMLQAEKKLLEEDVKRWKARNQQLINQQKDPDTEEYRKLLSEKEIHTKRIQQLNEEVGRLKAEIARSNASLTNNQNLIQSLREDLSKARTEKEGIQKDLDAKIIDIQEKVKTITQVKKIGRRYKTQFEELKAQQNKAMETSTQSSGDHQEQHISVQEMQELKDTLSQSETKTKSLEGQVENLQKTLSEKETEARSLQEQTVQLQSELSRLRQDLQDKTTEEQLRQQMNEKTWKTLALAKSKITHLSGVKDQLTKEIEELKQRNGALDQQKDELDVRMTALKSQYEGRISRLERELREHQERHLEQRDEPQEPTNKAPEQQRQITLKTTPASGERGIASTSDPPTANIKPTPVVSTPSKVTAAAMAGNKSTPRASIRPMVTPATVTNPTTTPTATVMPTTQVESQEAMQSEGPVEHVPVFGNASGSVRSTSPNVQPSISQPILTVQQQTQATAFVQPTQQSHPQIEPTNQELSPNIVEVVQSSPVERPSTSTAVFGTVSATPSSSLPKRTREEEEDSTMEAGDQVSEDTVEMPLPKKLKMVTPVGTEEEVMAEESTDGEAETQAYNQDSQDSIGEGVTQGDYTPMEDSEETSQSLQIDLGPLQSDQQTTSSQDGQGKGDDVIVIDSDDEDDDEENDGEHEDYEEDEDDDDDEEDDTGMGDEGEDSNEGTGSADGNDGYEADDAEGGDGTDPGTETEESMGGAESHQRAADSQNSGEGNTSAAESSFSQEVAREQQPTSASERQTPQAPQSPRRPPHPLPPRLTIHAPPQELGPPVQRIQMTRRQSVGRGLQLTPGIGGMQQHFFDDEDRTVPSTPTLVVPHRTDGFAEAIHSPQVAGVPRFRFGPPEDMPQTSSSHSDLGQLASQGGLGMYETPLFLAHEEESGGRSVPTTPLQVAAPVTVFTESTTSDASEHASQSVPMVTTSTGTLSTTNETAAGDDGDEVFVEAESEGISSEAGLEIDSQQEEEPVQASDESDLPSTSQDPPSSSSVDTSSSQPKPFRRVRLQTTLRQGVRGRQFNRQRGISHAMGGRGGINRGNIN
T1 sequence (P16056 25-1379 limits assumed): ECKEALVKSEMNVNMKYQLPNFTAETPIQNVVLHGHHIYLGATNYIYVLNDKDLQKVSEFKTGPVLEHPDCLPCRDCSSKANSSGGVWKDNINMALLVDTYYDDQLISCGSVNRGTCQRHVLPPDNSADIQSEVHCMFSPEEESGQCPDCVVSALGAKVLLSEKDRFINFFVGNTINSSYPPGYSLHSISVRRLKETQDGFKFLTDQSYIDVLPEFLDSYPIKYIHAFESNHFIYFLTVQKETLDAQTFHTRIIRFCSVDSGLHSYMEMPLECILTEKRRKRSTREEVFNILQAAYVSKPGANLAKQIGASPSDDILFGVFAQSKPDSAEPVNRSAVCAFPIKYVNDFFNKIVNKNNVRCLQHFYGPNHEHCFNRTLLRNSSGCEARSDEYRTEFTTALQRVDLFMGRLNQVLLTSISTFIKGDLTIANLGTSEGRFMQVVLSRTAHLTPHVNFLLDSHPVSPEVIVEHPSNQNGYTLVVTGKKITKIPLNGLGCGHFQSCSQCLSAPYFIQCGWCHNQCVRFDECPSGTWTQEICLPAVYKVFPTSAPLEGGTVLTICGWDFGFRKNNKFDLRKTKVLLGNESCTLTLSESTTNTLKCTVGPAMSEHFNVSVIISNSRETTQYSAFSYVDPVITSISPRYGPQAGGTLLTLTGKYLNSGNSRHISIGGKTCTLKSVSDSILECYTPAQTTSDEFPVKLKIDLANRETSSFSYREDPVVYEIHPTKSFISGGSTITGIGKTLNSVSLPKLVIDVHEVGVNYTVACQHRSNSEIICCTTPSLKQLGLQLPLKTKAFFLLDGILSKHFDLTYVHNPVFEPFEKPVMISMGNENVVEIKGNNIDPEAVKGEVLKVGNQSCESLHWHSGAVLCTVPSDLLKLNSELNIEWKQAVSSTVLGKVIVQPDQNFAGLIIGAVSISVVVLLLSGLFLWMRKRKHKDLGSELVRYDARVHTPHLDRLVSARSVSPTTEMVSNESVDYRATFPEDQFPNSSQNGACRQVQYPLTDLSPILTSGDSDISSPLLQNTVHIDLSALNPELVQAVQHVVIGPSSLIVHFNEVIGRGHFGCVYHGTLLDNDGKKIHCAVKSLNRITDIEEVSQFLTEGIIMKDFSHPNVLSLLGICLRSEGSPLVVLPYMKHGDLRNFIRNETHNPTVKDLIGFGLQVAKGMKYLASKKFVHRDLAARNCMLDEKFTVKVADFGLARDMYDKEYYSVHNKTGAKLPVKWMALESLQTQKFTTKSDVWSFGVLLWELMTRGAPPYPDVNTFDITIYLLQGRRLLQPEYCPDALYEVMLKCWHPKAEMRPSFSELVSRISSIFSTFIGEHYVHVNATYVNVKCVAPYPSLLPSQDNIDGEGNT

In the case of `C[C@@H](Sc1cc(-c2cnn(C3CCNCC3)c2)cnc1N)c1c(Cl)ccc(F)c1Cl`, the inhibition [1] is reported as “Dose-dependent effect”, the half-life [2] is reported as 5.7 h and the IC50 [3] is reported as greater than 1 µM. The inhibition [4] was “Dose-dependent effect”, the IC50 (SK-OV-3) was 12.7 µM and the inhibition [5] was “Active”. The inhibition [6] was “Active”, the inhibition [7] was “Dose-dependent effect” and the inhibition [8] was “Active”. For the same compound, the IC50 [9] was greater than 1 µM, the IC50 (NCI-H441) was 15.5 µM and the IC50 [10] was greater than 1 µM. The IC50 (NIH3T3) was 0.61 µM, the IC50 [11] was greater than 1 µM and the Activity (BaF3 [12]) was 69.6%. For the same compound, the IC50 [13] was greater than 1 µM, the Activity (Mus musculus) was “Non-toxic” and the inhibition [14] was “Dose-dependent effect”. The IC50 [15] was 0.336 µM, the IC50 [16] was 0.71 µM and the inhibition [17] was “Active”. The inhibition [18] was “Active”, the IC50 [19] was greater than 1 µM and the inhibition [20] was “Active”. For the same compound, the IC50 (BaF3 [21]) was 0.58 µM.

Reference: ChEMBL document CHEMBL2440064, “Synthesis and biological evaluation of 2-amino-5-aryl-3-benzylthiopyridine scaffold based potent c-Met inhibitors” (Bioorg Med Chem, 2013)
